Source: ChEMBL document CHEMBL3044971, “Dialkoxybenzene and dialkoxyallylbenzene feeding and oviposition deterrents against the cabbage looper, Trichoplusia ni: potential insect behavior control agents” (J Agric Food Chem, 2010)

Experiments:
Trichoplusia ni [1] = experiment: Oviposition deterrent activity against adult female Trichoplusia ni (cabbage looper) moths introduced along with male moths into oviposition cage containing compound pretreated cabbage leaves assessed as eggs laying on the leaf disks at 0.25% after 48 hr; format: functional
Summary of the method: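 Choice test: one male and one female moth were caged with a control and a treated cabbage leaf (~100-110 cm²). Each side was sprayed with 0.5 mL MeOH or methanolic test solution at 0.25%. Values are mean ± SE, N = 35-40.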

Trichoplusia ni [2] = conditions: in vivo, 24 h
Trichoplusia ni [3] = experiment: Feeding deterrent activity against freshly molted third-instar larval stage of Trichoplusia ni (cabbage looper) in compound pretreated cabbage leaves after 3 to 5 hr by leaf disk choice bioassay; format: functional, organism-based
Summary of the method: (§1)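 Leaf-disk choice test on greenhouse cabbage (Stonehead) leaves from 5-6-week plants. Freshly molted third-instar T. ni from a diet-reared colony (>50 generations) were starved 4-5 h. One disk had 10 μL test solution painted on each side, the other carrier solvent only. There were 25 larvae per treatment. Run ended at ~50% control disk eaten (3-5 h). Deterrence = (C−T)/(C+T)×100 from consumed areas.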

Trichoplusia ni [4] = experiment: Feeding deterrent activity against freshly molted third-instar larval stage of Trichoplusia ni (cabbage looper) in compound pretreated cabbage leaves at 50 ug/cm2 after 3 to 5 hr by leaf disk choice bioassay; format: functional; summary of the method: as §1

Question: What does the source list for `COc1cccc(OCCC(C)C)c1` [1-isopentyloxy-3-methoxybenzene]?
Answer: Activity (Trichoplusia ni [1]): 30%; mortality (Trichoplusia ni [2]): 30%; DC50 (Trichoplusia ni [3]): 29 microg/cm2; Activity (Trichoplusia ni [4]): 89%

Question: For `CCCCOc1ccccc1OCCC` [1-propoxy-2-butoxybenzene], which Activity (Trichoplusia ni [1]) is on record?
Answer: The Activity was 37%.

Question: What about the mortality (Trichoplusia ni [2]) of the same compound?
Answer: Its mortality is 19%.

Question: And the DC50 (Trichoplusia ni [3])?
Answer: The DC50 was 21 microg/cm2.

Question: What about the Activity (Trichoplusia ni [4]) of the same compound?
Answer: Its Activity is 98%.

Question: For `C=CCc1cccc(OCCCC)c1O`, which Activity (Trichoplusia ni [1]) is on record?
Answer: Its Activity is 7%.

Question: What about the mortality (Trichoplusia ni [2]) of the same compound?
Answer: The mortality was 17%.

Question: And the DC50 (Trichoplusia ni [3])?
Answer: Its DC50 is 20.6 microg/cm2.

Question: What about the Activity (Trichoplusia ni [4]) of the same compound?
Answer: Its Activity is 100%.

Question: For `CCCCOc1ccc2c(c1)CC(C)O2` (stereo not given), which Activity (Trichoplusia ni [1]) is on record?
Answer: The Activity was -12%.

Question: And the mortality (Trichoplusia ni [2])?
Answer: Its mortality is 1%.

Question: And the DC50 (Trichoplusia ni [3])?
Answer: Its DC50 is 16 microg/cm2.

Question: What about the Activity (Trichoplusia ni [4]) of the same compound?
Answer: Its Activity is 100%.

Question: Which results are given for `C=CCc1ccc(OCC)c(OC)c1` [ETHYLEUGENOL]?
Answer: Activity (Trichoplusia ni [1]): 18%; mortality (Trichoplusia ni [2]): 35%; DC50 (Trichoplusia ni [3]): 50 microg/cm2; Activity (Trichoplusia ni [4]): 51%

Question: Which results are given for `C=CCc1ccc(OCCC(C)C)c(OC)c1` [ISOPENTYLEUGENOL]?
Answer: Activity (Trichoplusia ni [1]): 9%; mortality (Trichoplusia ni [2]): 28%; DC50 (Trichoplusia ni [3]): 25 microg/cm2; Activity (Trichoplusia ni [4]): 86%

Question: Which results are given for `C=CCOc1ccc(OC)cc1` [1-allyloxy-4-methoxybenzene]?
Answer: Activity (Trichoplusia ni [1]): 13%; mortality (Trichoplusia ni [2]): 6%; DC50 (Trichoplusia ni [3]): 30 microg/cm2; Activity (Trichoplusia ni [4]): 62%

Question: Which results are given for `C=CCc1cc(OCC)ccc1OCCC(C)C`?
Answer: Activity (Trichoplusia ni [1]): 20%; mortality (Trichoplusia ni [2]): 27%; DC50 (Trichoplusia ni [3]): 15 microg/cm2; Activity (Trichoplusia ni [4]): 83%

Question: Which results are given for `C=CCc1cc(OCCC)ccc1OCCC`?
Answer: Activity (Trichoplusia ni [1]): 21%; mortality (Trichoplusia ni [2]): 17%; DC50 (Trichoplusia ni [3]): 33 microg/cm2; Activity (Trichoplusia ni [4]): 65%

Question: Which results are given for `CC(C)CCOc1ccc2c(c1)CC(C)O2` (stereo not given)?
Answer: Activity (Trichoplusia ni [1]): -12%; mortality (Trichoplusia ni [2]): 1%; DC50 (Trichoplusia ni [3]): 16 microg/cm2; Activity (Trichoplusia ni [4]): 100%

Question: What does the source list for `C=CCc1cc(OCCC(C)C)ccc1OCCC(C)C`?
Answer: Activity (Trichoplusia ni [1]): 20%; mortality (Trichoplusia ni [2]): 27%; DC50 (Trichoplusia ni [3]): 15 microg/cm2; Activity (Trichoplusia ni [4]): 83%

Question: Which Activity (Trichoplusia ni [1]) does the source give for `C=CCc1cc(OCCC)ccc1OCCC(C)C` here?
Answer: Its Activity is 20%.

Question: What about the mortality (Trichoplusia ni [2]) of the same compound?
Answer: Its mortality is 27%.

Question: What about the DC50 (Trichoplusia ni [3]) of the same compound?
Answer: The DC50 was 15 microg/cm2.

Question: And the Activity (Trichoplusia ni [4])?
Answer: Its Activity is 83%.

Question: With `COc1ccc2c(c1)CC(C)O2` (stereo not given) as the compound, how does the Activity (Trichoplusia ni [1]) read?
Answer: The Activity was -12%.

Question: What about the mortality (Trichoplusia ni [2]) of the same compound?
Answer: The mortality was 1%.

Question: And the DC50 (Trichoplusia ni [3])?
Answer: The DC50 was 16 microg/cm2.

Question: What about the Activity (Trichoplusia ni [4]) of the same compound?
Answer: Its Activity is 100%.

Question: How did the Activity (Trichoplusia ni [1]) turn out when `C=CCc1cccc(OCCC(C)C)c1O` was run?
Answer: Its Activity is 7%.

Question: What about the mortality (Trichoplusia ni [2]) of the same compound?
Answer: Its mortality is 17%.

Question: What about the DC50 (Trichoplusia ni [3]) of the same compound?
Answer: The DC50 was 20.6 microg/cm2.

Question: And the Activity (Trichoplusia ni [4])?
Answer: The Activity was 100%.

Question: For `C=CCc1cccc(OCCC)c1OCC`, which Activity (Trichoplusia ni [1]) is on record?
Answer: Its Activity is 31%.

Question: And the mortality (Trichoplusia ni [2])?
Answer: The mortality was 27%.

Question: What about the DC50 (Trichoplusia ni [3]) of the same compound?
Answer: Its DC50 is 20 microg/cm2.

Question: What about the Activity (Trichoplusia ni [4]) of the same compound?
Answer: Its Activity is 100%.

Question: Which Activity (Trichoplusia ni [1]) does the source give for `C=CCc1cc(OCCC)ccc1OC` here?
Answer: Its Activity is 37%.

Question: What about the mortality (Trichoplusia ni [2]) of the same compound?
Answer: The mortality was 17%.

Question: And the DC50 (Trichoplusia ni [3])?
Answer: The DC50 was 19 microg/cm2.

Question: And the Activity (Trichoplusia ni [4])?
Answer: The Activity was 68%.

Question: Which Activity (Trichoplusia ni [1]) does the source give for `C=CCc1cc(OCCCC)ccc1OCCC(C)C` here?
Answer: The Activity was 20%.

Question: What about the mortality (Trichoplusia ni [2]) of the same compound?
Answer: The mortality was 27%.

Question: And the DC50 (Trichoplusia ni [3])?
Answer: Its DC50 is 15 microg/cm2.

Question: What about the Activity (Trichoplusia ni [4]) of the same compound?
Answer: Its Activity is 83%.

Question: For `C=CCc1cc(OCCCC)ccc1OCC`, which Activity (Trichoplusia ni [1]) is on record?
Answer: Its Activity is 64%.

Question: What about the mortality (Trichoplusia ni [2]) of the same compound?
Answer: The mortality was 3.3%.

Question: What about the DC50 (Trichoplusia ni [3]) of the same compound?
Answer: The DC50 was 22 microg/cm2.

Question: And the Activity (Trichoplusia ni [4])?
Answer: The Activity was 66%.

Question: Which Activity (Trichoplusia ni [1]) does the source give for `C=CCc1cc(OCC)ccc1OC` here?
Answer: The Activity was 37%.

Question: What about the mortality (Trichoplusia ni [2]) of the same compound?
Answer: The mortality was 17%.

Question: And the DC50 (Trichoplusia ni [3])?
Answer: The DC50 was 19 microg/cm2.

Question: What about the Activity (Trichoplusia ni [4]) of the same compound?
Answer: The Activity was 68%.

Question: Which Activity (Trichoplusia ni [1]) does the source give for `C=CCc1cccc(OC)c1OC` here?
Answer: The Activity was 32%.

Question: And the mortality (Trichoplusia ni [2])?
Answer: Its mortality is 17%.

Question: What about the DC50 (Trichoplusia ni [3]) of the same compound?
Answer: The DC50 was 15.5 microg/cm2.

Question: And the Activity (Trichoplusia ni [4])?
Answer: Its Activity is 100%.

Question: `C=CCOc1cccc(OCC=C)c1` was tested. Which Activity (Trichoplusia ni [1]) did it give?
Answer: The Activity was 26%.

Question: What about the mortality (Trichoplusia ni [2]) of the same compound?
Answer: The mortality was 13%.

Question: What about the DC50 (Trichoplusia ni [3]) of the same compound?
Answer: Its DC50 is 20 microg/cm2.

Question: What about the Activity (Trichoplusia ni [4]) of the same compound?
Answer: The Activity was 97%.

Question: Which Activity (Trichoplusia ni [1]) does the source give for `C=CCc1cccc(OCCCC)c1OC` here?
Answer: The Activity was 32%.

Question: What about the mortality (Trichoplusia ni [2]) of the same compound?
Answer: The mortality was 17%.

Question: And the DC50 (Trichoplusia ni [3])?
Answer: The DC50 was 15.5 microg/cm2.

Question: And the Activity (Trichoplusia ni [4])?
Answer: Its Activity is 100%.

Question: With `C=CCc1cc(OCCCC)ccc1O` as the compound, how does the Activity (Trichoplusia ni [1]) read?
Answer: Its Activity is 51%.

Question: What about the mortality (Trichoplusia ni [2]) of the same compound?
Answer: Its mortality is 3.3%.

Question: What about the DC50 (Trichoplusia ni [3]) of the same compound?
Answer: The DC50 was 57 microg/cm2.

Question: And the Activity (Trichoplusia ni [4])?
Answer: Its Activity is 51%.

Question: Which results are given for `C=CCOc1ccc(CC=C)cc1OC` [ALLYLEUGENOL]?
Answer: Activity (Trichoplusia ni [1]): 16%; mortality (Trichoplusia ni [2]): 18%; DC50 (Trichoplusia ni [3]): 15 microg/cm2; Activity (Trichoplusia ni [4]): 86%

Question: Which results are given for `CCCOc1ccc2c(c1)CC(C)O2` (stereo not given)?
Answer: Activity (Trichoplusia ni [1]): -12%; mortality (Trichoplusia ni [2]): 1%; DC50 (Trichoplusia ni [3]): 16 microg/cm2; Activity (Trichoplusia ni [4]): 100%
